In ChEMBL document CHEMBL4002632, “Development of gallic acid formazans as novel enoyl acyl carrier protein reductase inhibitors for the treatment of tuberculosis” (Bioorg Med Chem Lett, 2017):
Converted amounts (≈) assume the structure as drawn. The source made the active and inactive calls. The rule behind the calls is not given here.

Assays:
[1] = system: Mycobacterium tuberculosis; experiment: Antimycobacterial activity against Mycobacterium tuberculosis H37Rv ATCC 27294 by agar dilution method; assay type: functional
Outline: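 Growth of M. tuberculosis H37Rv (ATCC27294) on agar dilution. Compounds at 50 to 0.78 μg/ml in duplicate. MIC taken as the lowest concentration giving complete growth inhibition. Isoniazid, ethambutol and ofloxacin served as references.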

[2] = system: Mycobacterium tuberculosis; experiment: Inhibition of Mycobacterium tuberculosis His6-tagged InhA expressed in Escherichia coli BL21 (DE3) assessed as decrease in NADH oxidation to NAD+ at 10 uM using 2-trans-decenoyl-CoA as substrate preincubated for 2 hrs followed by substrate and NADH addition measured for 1 min by spectrophotometric method relative to control
Outline: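 Recombinant MTB InhA expressed in E. coli and purified. DD-CoA reduction followed spectrophotometrically as NADH oxidation to NAD+. Fixed non-saturating NADH and DD-CoA, 1% DMSO. Compound at 10 μM; per cent inhibition relative to a no-inhibitor control, which set the maximal rate.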

Pseudomonas aeruginosa = experiment: Antibacterial activity against Pseudomonas aeruginosa at 50 to 100 ug/ml by cup plate agar diffusion method; assay type: functional
Outline: (§1)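 Tested at 50 and 100 μg/ml by cup-plate agar diffusion against E. coli, P. aeruginosa, S. aureus and B. subtilis.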

[3] = Inhibition of Mycobacterium tuberculosis His6-tagged InhA expressed in Escherichia coli BL21 (DE3) assessed as decrease in NADH oxidation to NAD+ using 2-trans-decenoyl-CoA as substrate preincubated for 2 hrs followed by substrate and NADH addition measured for 1 min by spectrophotometric method
Outline: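 Recombinant MTB InhA purified from E. coli. NADH oxidation during DD-CoA reduction read spectrophotometrically, with fixed non-saturating NADH and DD-CoA in 1% DMSO. IC50, the concentration halving enzyme velocity, determined for compounds giving over 50% inhibition at 10 μM.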

Staphylococcus aureus = experiment: Antibacterial activity against Staphylococcus aureus at 50 to 100 ug/ml by cup plate agar diffusion method; assay type: functional; outline: as §1
Escherichia coli = experiment: Antibacterial activity against Escherichia coli at 50 to 100 ug/ml by cup plate agar diffusion method; assay type: functional; outline: as §1
[4] = Cytotoxicity against mouse RAW264.7 cells assessed as growth inhibition at 100 uM after 72 hrs by MTT assay relative to control; assay type: cell-based; details: read-out: GI
Outline: (§2)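 RAW 264.7 mouse macrophage line exposed to compound at 100 and 50 μM for 72 h. Viability by MTT conversion to formazan. Reported as per cent inhibition.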

Bacillus subtilis = experiment: Antibacterial activity against Bacillus subtilis at 50 to 100 ug/ml by cup plate agar diffusion method; assay type: functional; outline: as §1
[5] = Cytotoxicity against mouse RAW264.7 cells assessed as growth inhibition at 50 uM after 72 hrs by MTT assay relative to control; assay type: cell-based; details: read-out: GI; outline: as §2
[6] = system: Mycobacterium tuberculosis; experiment: Antimycobacterial activity against Mycobacterium tuberculosis H37Rv-GFP infected in mouse RAW264.7 cells assessed as growth inhibition at 1 ug/ml after 5 days by confocal microscopic method; assay type: functional, cell-based
Outline: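 Intracellular M. tuberculosis in mouse macrophages. Initial screen at 0.1, 1 and 10 µg/ml.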

[7] = system: Mycobacterium tuberculosis; experiment: Antimycobacterial activity against Mycobacterium tuberculosis H37Rv-GFP infected in mouse RAW264.7 cells after 5 days by confocal microscopic method; assay type: functional, cell-based; details: RAW264.7, 120 h
Outline: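 Intracellular M. tuberculosis in mouse macrophages. After initial screening at 0.1, 1 and 10 µg/ml, six doses between 0.1 and 1.0 µg/ml were tested to derive IC50.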

[8] = system: Mycobacterium tuberculosis; experiment: Stabilization of Mycobacterium tuberculosis InhA assessed as change in melting temperature by sypro orange dye-based differential scanning fluorimetry
Outline: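 Differential scanning fluorimetry of InhA with ligand versus native protein. Heated from 25 °C to 95 °C in 0.1 °C steps with SYPRO Orange. Tm shift taken relative to native protein.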

Row | SMILES | MIC [1] | inhibition [2] | Activity (Pseudomonas aeruginosa) | IC50 [3] | Activity (Staphylococcus aureus) | Activity (Escherichia coli) | inhibition at 72 h, 100 µM [4] | Activity (Bacillus subtilis) | inhibition at 72 h, 50 µM [5] | growth inhibition (GI) [6] | IC50 [7] | ΔTm [8]
1 | CC[C@@H](CO)NCCN[C@@H](CC)CO [ETHAMBUTOL] | 7.64 µM (≈ 1.56 µg/mL) |  |  |  |  |  |  |  |  |  |  | 
2 | COc1ccccc1/N=N/C(=N/NC(=O)c1cc(O)c(O)c(O)c1)c1ccccc1 | 4 µM (≈ 1.63 µg/mL) | 71.7% | inactive | 6.66 µM | inactive | inactive | 52.7% | inactive | 46.5% |  |  | 
3 | NNC(=O)c1ccncc1 [ISONIAZID] | 0.72 µM (≈ 0.0987 µg/mL) |  |  |  |  |  |  |  |  |  |  | 
4 | O=C(N/N=C(/N=N/c1ccccc1[N+](=O)[O-])c1ccccc1)c1cc(O)c(O)c(O)c1 | 14.8 µM (≈ 6.26 µg/mL) | 62.3% | inactive | 8.46 µM | inactive | inactive | 5.43% | inactive | 2.11% |  |  | 
5 | O=C(N/N=C(/N=N/c1ccc(F)cc1)c1ccccc1)c1cc(O)c(O)c(O)c1 | 1.98 µM (≈ 0.78 µg/mL) | 87.1% | inactive | 3.42 µM | inactive | inactive | 23.7% | inactive | 11.8% | Active | 0.62 µg/mL (≈ 1.57 µM) | 
6 | CC1COc2c(N3CCN(C)CC3)c(F)cc3c(=O)c(C(=O)O)cn1c23 (stereo not given) [OFLOXACIN] | 2.16 µM (≈ 0.781 µg/mL) |  |  |  |  |  |  |  |  |  |  | 
7 | Cc1ccccc1/N=N/C(=N/NC(=O)c1cc(O)c(O)c(O)c1)c1ccccc1 | 15.4 µM (≈ 6.01 µg/mL) | 81.4% | inactive | 3.32 µM | inactive | inactive | 41.5% | inactive | 32.7% |  |  | 
8 | O=C(N/N=C(/N=N/c1ccccc1Cl)c1ccccc1)c1cc(O)c(O)c(O)c1 | 15.2 µM (≈ 6.25 µg/mL) | 57.1% | inactive | 9.16 µM | inactive | inactive | 32.6% | inactive | 24.5% |  |  | 
9 | COc1ccc(/N=N/C(=N/NC(=O)c2cc(O)c(O)c(O)c2)c2ccccc2)cc1 | 1.92 µM (≈ 0.781 µg/mL) | 69.3% | inactive | 5.79 µM | inactive | inactive | 15% | inactive | 4.51% | Active | 0.56 µg/mL (≈ 1.38 µM) | 
10 | O=C(N/N=C(/N=N/c1ccc(Cl)cc1Cl)c1ccccc1)c1cc(O)c(O)c(O)c1 | 1.75 µM (≈ 0.78 µg/mL) | 73.2% | inactive | 5.22 µM | inactive | inactive | 21.5% | inactive | 12.1% | Active | 0.35 µg/mL (≈ 0.786 µM) | 2.8 °C
11 | O=C(N/N=C(/N=N/c1ccccc1)c1ccccc1)c1cc(O)c(O)c(O)c1 | 38.1 µM (≈ 14.3 µg/mL) | 42.2% | inactive |  | inactive | inactive | 41.4% | inactive | 13.6% |  |  | 
12 | O=C(N/N=C(/N=N/c1ccc([N+](=O)[O-])cc1)c1ccccc1)c1cc(O)c(O)c(O)c1 | 7.42 µM (≈ 3.13 µg/mL) | 57.1% | inactive | 8.16 µM | inactive | inactive | 34.6% | inactive | 11.1% |  |  | 
